Experimental data taken from ChEMBL document CHEMBL1250434, “A novel achiral seco-cyclopropylpyrido[e]indolone (CPyI) analog of CC-1065 and the duocarmycins: synthesis, DNA interactions, in vivo anticancer and anti-parasitic evaluation” (Bioorg Med Chem, 2010).

Legend:
SNB-19 = assay: Cytotoxicity against human SNB19 cells after 48 hrs by sulforhodamine B assay; format: functional; details: SNB-19, 48 h, read-out: pLC50 (the source's name) (converted)
Outline: (§1)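 NCI human cancer cell line panel. Continuous 48 h drug exposure, viability by sulforhodamine B. GI50, TGI and LC50 derived from dose–response curves.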

COLO 205 = assay: Cytotoxicity against human COLO205 cells after 48 hrs by sulforhodamine B assay; format: functional; details: COLO 205, 48 h, read-out: pLC50 (the source's name) (converted); outline: as §1
SF-539 = assay: Cytotoxicity against human SF539 cells after 48 hrs by sulforhodamine B assay; format: functional; details: SF-539, 48 h, read-out: pLC50 (the source's name) (converted); outline: as §1
OVCAR-8 = assay: Cytotoxicity against human OVCAR8 cells after 48 hrs by sulforhodamine B assay; format: functional; details: OVCAR-8, 48 h, read-out: pLC50 (the source's name) (converted); outline: as §1
KM12 = assay: Cytotoxicity against human KM12 cells after 48 hrs by sulforhodamine B assay; format: functional; details: KM12, 48 h, read-out: pLC50 (the source's name) (converted); outline: as §1
SK-OV-3 = assay: Cytotoxicity against human SKOV3 cells after 48 hrs by sulforhodamine B assay; format: functional; details: SK-OV-3, 48 h, read-out: pLC50 (the source's name) (converted); outline: as §1
SF-268 = assay: Cytotoxicity against human SF268 cells after 48 hrs by sulforhodamine B assay; format: functional; details: SF-268, 48 h, read-out: pLC50 (the source's name) (converted); outline: as §1
L1210 [1] = assay: Selectivity ratio of IC50 for mouse L1210 cells to IC50 for mouse B16F0 cells; format: functional
HT-29 = assay: Cytotoxicity against human HT-29 cells after 48 hrs by sulforhodamine B assay; format: functional; details: HT-29, 48 h, read-out: pLC50 (the source's name) (converted); outline: as §1
Trypanosoma brucei = assay: Antimicrobial activity against procyclic form of Trypanosoma brucei 427 assessed as inhibition of cell proliferation after 72 hrs by alamar blue assay; format: functional, organism-based; details: Trypanosoma brucei, 427, 72 h
Outline: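 T. brucei 427 procyclic forms grown in SDM 79 medium with 0.03 nM to 64 µM compound for 72 h at 26 °C. Proliferation read by Alamar blue reduction after a further 15 h, fluorescence ex 530/em 590 nm.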

NCI-H522 = assay: Cytotoxicity against human NCI-H522 cells after 48 hrs by sulforhodamine B assay; format: functional; details: NCI-H522, 48 h, read-out: pLC50 (the source's name) (converted); outline: as §1
HOP-92 = assay: Cytotoxicity against human HOP92 cells after 48 hrs by sulforhodamine B assay; format: functional; details: HOP-92, 48 h, read-out: pLC50 (the source's name) (converted); outline: as §1
EKVX = assay: Cytotoxicity against human EKVX cells after 48 hrs by sulforhodamine B assay; format: functional; details: read-out: pLC50 (the source's name) (converted); outline: as §1
SNB-75 = assay: Cytotoxicity against human SNB75 cells after 48 hrs by sulforhodamine B assay; format: functional; details: SNB-75, 48 h, read-out: pLC50 (the source's name) (converted); outline: as §1
IGROV-1 = assay: Cytotoxicity against human IGROV1 cells after 48 hrs by sulforhodamine B assay; format: functional; details: IGROV-1, 48 h, read-out: pLC50 (the source's name) (converted); outline: as §1
L1210 [2] = assay: Cytotoxicity against mouse L1210 cells after 3 days by MTT assay; format: functional, cell-based; details: L1210, 72 h
Outline: (§2)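 Murine tumour cells under continuous drug exposure for 3 days. Growth inhibition measured by MTT assay. IC50 is the concentration inhibiting growth by 50%.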

Nucleic Acid = assay: Binding affinity to pUC18 DNA assessed as DNA alkylating activity after 5 hrs by thermal cleavage assay; format: nucleic-acid assay; details: Escherichia coli
Outline: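 PCR probe from the 749–956 region of pUC18. DNA precipitated and lyophilised, then heated at 90 °C for 30 min in sodium citrate buffer (pH 7.2) to cleave at alkylated adenines. Fragments resolved by electrophoresis.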

Mus musculus = assay: Systemic toxicity in mouse B16F0 cells xenografted C57/BL/6J mouse assessed as reduction of body weight at 10 mg/kg, ip administered on day 1, 5, and 9 measured after 21 days; format: organism-based; set-up: dose 10 mg/kg, route intraperitoneal; details: in vivo, 504 h
Outline: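 Female C57/BL/6J mice, 5–7 weeks old, 8 per group, carrying sc B16-F0 flank tumours implanted day 0. Dosed 10 mg/kg ip in 1:2 PET/5% glucose on days 1, 5 and 9; vehicle-treated controls on the same schedule. Body weights recorded every other day.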

Plasmodium falciparum = assay: Antimicrobial activity against Plasmodium falciparum infected in human erythrocytes assessed as growth inhibition; format: functional, organism-based
Outline: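 P. falciparum grown in human erythrocytes at 3–5% hematocrit in complete medium. In vitro growth assay at six concentrations, in triplicate, in three independent experiments.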

NCI-H322M = assay: Cytotoxicity against human NCI-H322M cells after 48 hrs by sulforhodamine B assay; format: functional; details: read-out: pLC50 (the source's name) (converted); outline: as §1
Leishmania donovani = assay: Antimicrobial activity against promastigotes of Leishmania donovani assessed as inhibition of cell proliferation after 72 hrs by alamar blue assay; format: functional, organism-based
Outline: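 Promastigotes at 5 × 10^4 cells/well in DME-L medium with 10% heat-inactivated FBS, hemin, xanthine and penicillin-streptomycin. Exposed to 0.03 nM to 64 µM compound for 72 h at 26 °C. Alamar blue added, incubated 15 h, dye reduction read by fluorescence ex 530/em 590 nm.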

[3] = Cytotoxicity against mouse B16F0 cells after 3 days by MTT assay; format: functional, cell-based; details: B16F0, 72 h; outline: as §2
SW-620 = assay: Cytotoxicity against human SW620 cells after 48 hrs by sulforhodamine B assay; format: functional; details: SW-620, 48 h, read-out: pLC50 (the source's name) (converted); outline: as §1
CCRF-CEM = assay: Cytotoxicity against human CCRF-CEM cells after 48 hrs by sulforhodamine B assay; format: functional; details: read-out: pLC50 (the source's name) (converted); outline: as §1

Question: For `COc1cc2cc(C(=O)Nc3cc(O)c4ncc(C)cc4c3CCCl)[nH]c2c(OC)c1OC`, which CC50 (SNB-19) is on record?
Answer: 100000 nM

Question: What about the CC50 (COLO 205) of the same compound?
Answer: > 100000 nM

Question: What about the CC50 (SF-539) of the same compound?
Answer: 151 nM

Question: And the CC50 (OVCAR-8)?
Answer: 275 nM

Question: And the CC50 (KM12)?
Answer: 191 nM

Question: And the CC50 (SK-OV-3)?
Answer: > 100000 nM

Question: And the CC50 (SF-268)?
Answer: > 100000 nM

Question: What about the Ratio (L1210 [1]) of the same compound?
Answer: 10

Question: And the CC50 (HT-29)?
Answer: > 100000 nM

Question: And the IC50 (Trypanosoma brucei)?
Answer: 56 nM

Question: And the CC50 (NCI-H522)?
Answer: > 100000 nM

Question: And the CC50 (HOP-92)?
Answer: 28200 nM

Question: And the CC50 (EKVX)?
Answer: 3020 nM

Question: And the CC50 (SNB-75)?
Answer: 11.5 nM

Question: What about the CC50 (IGROV-1) of the same compound?
Answer: > 100000 nM

Question: And the IC50 (L1210 [2])?
Answer: 0.72 nM

Question: And the Activity (Nucleic Acid)?
Answer: Dose-dependent effect

Question: What about the Activity (Mus musculus) of the same compound?
Answer: Toxic

Question: What about the IC50 (Plasmodium falciparum) of the same compound?
Answer: 1.8 nM

Question: And the CC50 (NCI-H322M)?
Answer: 123 nM

Question: What about the IC50 (Leishmania donovani) of the same compound?
Answer: 340 nM

Question: What about the IC50 [3] of the same compound?
Answer: 2.3 nM

Question: And the CC50 (SW-620)?
Answer: > 100000 nM

Question: What about the CC50 (CCRF-CEM) of the same compound?
Answer: > 100000 nM
